Measured values gathered from unrelated publications.
Target: Tyrosine-protein kinase SYK (SYK, Homo sapiens, UniProt P43405)

| Structure (SMILES) | test | setting | quantity | value |
| --- | --- | --- | --- | --- |
| CO[C@@H]1[C@H](N(C)C(=O)c2ccccc2)C[C@H]2O[C@]1(C)n1c3ccccc3c3c4c(c5c6ccccc6n2c5c31)C(=O)NC4 | enzyme activity, inhibitor | 1 µM | inhibition | 96% |
| CCCCC(=O)Nc1ccc(-c2ccc3ncn(CCC)c(=O)c3c2)cn1 | binding, competition with immobilised ligand | 0.5 µM | remaining binding | 90% |
| C1=C/COCc2cc(ccc2OCCN2CCCC2)Nc2nccc(n2)-c2cccc(c2)COC/1 | cell-free assay | 0.1 µM | remaining signal | 87% |
| CC(C)S(=O)(=O)c1ccc2nccc(Nc3ccc4sc(C5CCCC5)nc4c3)c2c1 | enzyme activity, inhibitor | 1 µM | activity vs control | 104% |
| Cc1ccc(NC(=O)c2ccnc(C(F)(F)F)c2)cc1-c1cc(OCCO)nc(N2CCOCC2)c1 | binding, competition with immobilised ligand | 1 µM | remaining binding | 100% |
| CC#CC(=O)N1CCC[C@H]1c1nc(-c2ccc(C(=O)Nc3ccccn3)cc2)c2c(N)nccn12 | enzyme activity, inhibitor | 1 µM | inhibition | 0% |
| COc1ccc2oc(-c3ccc4nc(N)oc4c3)c/c(=N\c3ccccc3NC(=O)CCN)c2c1 | binding | 1 µM | remaining binding | 96% |
| C[C@H]1CC[C@H](n2c3cnccc3c3cnc(Nc4ccc5c(n4)CCN(C(=O)CO)C5)nc32)CC1 | cell-free assay, competition with immobilised ligand | 1 µM | remaining binding | 100% |
